Test results as given in ChEMBL document CHEMBL1127487, “Cyclic enkephalin analogs with exceptional potency at peripheral delta opioid receptors” (J Med Chem, 1994).
pIC50: −log10 of the molar value. Where a SMILES comes first, the peptide text is derived from it. Bridges are numbered along the chain shown (N, C = ends). [ ]: non-standard residue; d: D form. dPen = CC(C)(S)[C@@H](N)C(=O)O

What was measured:
[1] = system: Opioid receptors; mu & delta; experiment: Selectivity ratio (mu/delta) of the compound; assay type: protein assay
[2] = Selectivity ratio (GPI/MVD) of the compound; assay type: functional
Summary of the method: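 IC50 ratio GPI/MVD. GPI: guinea pig ileum strips, 1-g tension, 0.4-ms pulses. MVD: male ICR mouse vas deferens (25–40 g), Mg-free Krebs, 0.5-g tension, 2.0-ms pulses. Both tissues at 37 °C, 0.1 Hz, cumulative doses with 3 min contact. Hill-equation fit, ≥4 tissues each.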

Mu-type opioid receptor [3] = molecular target: Mu-type opioid receptor (Rattus norvegicus, UniProt P33535); experiment: Binding affinity towards mu opioid receptor was determined in rat brain using [3H]CTOP as radioligand; assay type: tissue-based
Mu-type opioid receptor (Rattus norvegicus, UniProt P33535), sequence (P33535 whole entry): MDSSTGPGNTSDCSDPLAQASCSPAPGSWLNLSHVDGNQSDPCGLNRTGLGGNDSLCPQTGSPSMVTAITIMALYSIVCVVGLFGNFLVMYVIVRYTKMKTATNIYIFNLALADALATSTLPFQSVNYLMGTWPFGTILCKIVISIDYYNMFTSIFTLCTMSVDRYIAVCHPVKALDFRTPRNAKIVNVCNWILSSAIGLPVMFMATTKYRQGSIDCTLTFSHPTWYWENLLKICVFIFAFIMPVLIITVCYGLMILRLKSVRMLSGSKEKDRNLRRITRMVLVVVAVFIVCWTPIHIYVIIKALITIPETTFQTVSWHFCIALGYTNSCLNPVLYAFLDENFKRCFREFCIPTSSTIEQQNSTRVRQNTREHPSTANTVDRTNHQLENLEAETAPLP
Summary of the method: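 Rat brain membranes washed in 50 mM Tris-HCl pH 7.4, preincubated 30 min at 25 °C. Competition against 0.5 nM [3H]CTOP, 10 analog concentrations over an 800-fold range, in peptidase-inhibitor buffer with BSA. Incubation 3 h at 25 °C. Nonspecific binding defined by 10 μM naltrexone. Bound ligand filtered and counted; IC50 by nonlinear least-squares regression, at least three runs in duplicate.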

[4] = molecular target: Delta-type opioid receptor (Mus musculus, UniProt P32300); experiment: Inhibitory concentration against delta opioid receptor of electrically induced smooth muscle contraction of mouse vas deferens; assay type: functional
Delta-type opioid receptor (Mus musculus, UniProt P32300), sequence (P32300 whole entry): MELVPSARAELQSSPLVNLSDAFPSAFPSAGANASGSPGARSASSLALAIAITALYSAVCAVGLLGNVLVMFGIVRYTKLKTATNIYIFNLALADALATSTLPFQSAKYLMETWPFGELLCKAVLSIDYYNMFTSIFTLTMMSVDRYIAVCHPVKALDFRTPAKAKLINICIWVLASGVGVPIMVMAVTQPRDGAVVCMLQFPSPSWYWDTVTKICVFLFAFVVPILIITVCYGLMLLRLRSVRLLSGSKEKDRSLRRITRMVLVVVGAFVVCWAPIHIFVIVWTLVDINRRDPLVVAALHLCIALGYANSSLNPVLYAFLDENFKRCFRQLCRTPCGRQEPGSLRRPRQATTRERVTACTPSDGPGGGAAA

Mu-type opioid receptor [5] = molecular target: Mu-type opioid receptor (Cavia porcellus, UniProt P97266); experiment: Inhibitory concentration against electrically evoked contractions of guinea pig ileum longitudinal muscle-myenteric plexus; assay type: functional, tissue-based
Mu-type opioid receptor (Cavia porcellus, UniProt P97266), sequence (P97266 whole entry): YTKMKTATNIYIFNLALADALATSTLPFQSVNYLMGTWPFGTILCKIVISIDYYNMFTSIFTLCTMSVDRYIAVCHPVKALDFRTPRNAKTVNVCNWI
Summary of the method: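 Longitudinal muscle-myenteric plexus strips from male Hartley guinea pigs (250–500 g) in oxygenated Krebs bicarbonate at 37 °C, 1-g tension. Transmural stimulation at 0.1 Hz, 0.4-ms pulses, supramaximal voltage. Cumulative agonist doses with 3 min contact each. Inhibition is relative to contraction height over the preceding 1 min.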

[6] = molecular target: Delta-type opioid receptor (Rattus norvegicus, UniProt P33533); experiment: Binding affinity towards delta opioid receptor was determined in rat brain using [H]-[p-Cl-Phe4]-DPDPE as radioligand; assay type: tissue-based
Delta-type opioid receptor (Rattus norvegicus, UniProt P33533), sequence (P33533 whole entry): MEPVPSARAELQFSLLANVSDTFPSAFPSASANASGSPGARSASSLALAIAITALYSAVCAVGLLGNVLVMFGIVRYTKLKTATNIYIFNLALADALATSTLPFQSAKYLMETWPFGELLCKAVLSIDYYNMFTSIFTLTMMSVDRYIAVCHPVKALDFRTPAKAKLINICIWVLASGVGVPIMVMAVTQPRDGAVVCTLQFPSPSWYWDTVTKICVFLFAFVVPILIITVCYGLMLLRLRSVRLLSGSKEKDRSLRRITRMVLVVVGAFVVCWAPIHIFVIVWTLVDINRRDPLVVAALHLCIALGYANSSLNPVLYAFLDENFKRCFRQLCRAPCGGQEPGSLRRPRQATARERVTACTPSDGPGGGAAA
Summary of the method: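 Rat brain membranes washed in 50 mM Tris-HCl pH 7.4, preincubated 30 min at 25 °C to strip endogenous peptides. Buffer contains BSA, bestatin, bacitracin, captopril and toluenesulfonyl fluoride. Incubation 3 h at 25 °C. Nonspecific binding with 10 μM naltrexone. Filtration, scintillation counting, nonlinear least-squares fit, n ≥ 6.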

SMILES	Selectivity [1]	Selectivity [2]	pIC50 (Mu-type opioid receptor [3])	pIC50 [4]	pIC50 (Mu-type opioid receptor [5])	pIC50 [6]
CC1(C)SSC[C@@H](C(=O)N[C@@H](Cc2ccccc2)C(=O)O)NC(=O)[C@H](Cc2ccccc2)NC(=O)CNC(=O)[C@@H]1NC(=O)[C@@H](N)Cc1ccc(O)cc1 (H-Y[dPen]GFCF-OH; disulfide 2-5)	200	5100	6.55	10.80	7.08	8.85
CC1(C)SSC[C@@H](C(=O)N[C@@H](Cc2ccccc2)C(=O)O)NC(=O)[C@H](Cc2ccc(Br)cc2)NC(=O)CNC(=O)[C@@H]1NC(=O)[C@@H](N)Cc1ccc(O)cc1	530	4300	6.28	10.55	6.92	9.00
CC(C)[C@H](NC(=O)[C@H](CC(=O)O)NC(=O)[C@H](Cc1ccccc1)NC(=O)[C@@H](C)NC(=O)[C@@H](N)Cc1ccc(O)cc1)C(=O)N[C@H](C(=O)NCC(N)=O)C(C)C [DELTORPHIN C]					< 5.82	
CC1(C)SSC[C@@H](C(=O)N[C@@H](Cc2ccccc2)C(=O)O)NC(=O)[C@H](Cc2ccc(I)cc2)NC(=O)CNC(=O)[C@@H]1NC(=O)[C@@H](N)Cc1ccc(O)cc1	1300	2100	5.80	9.52	6.19	8.92
CC1(C)SSC[C@@H](C(=O)N[C@@H](Cc2ccccc2)C(=O)O)NC(=O)[C@H](Cc2ccc(F)cc2)NC(=O)CNC(=O)[C@@H]1NC(=O)[C@@H](N)Cc1ccc(O)cc1	160	1100	6.96	10.55	7.49	9.15
CC1(C)SSC[C@@H](C(=O)N[C@@H](Cc2ccccc2)C(=O)O)NC(=O)[C@H](Cc2ccc(Cl)cc2)NC(=O)CNC(=O)[C@@H]1NC(=O)[C@@H](N)Cc1ccc(O)cc1	160	470	7.08	10.12	7.44	9.29
